Assay [1] concerns Bacillus subtilis. Briefly: Antimicrobial activity against Bacillus subtilis after 24 hrs by microdilution method. Format: functional. The gist of the method: (§1)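 Growth was judged by turbidity, and the MIC was taken as the minimum concentration giving the lowest growth. Amikacin served as reference.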
On the technique in general: Dilution methods test growth across graded concentrations, often in twofold steps.

The subject of assay [2] is Escherichia coli. Kind of assay: Antimicrobial activity against Escherichia coli after 24 hrs by microdilution method. Format: functional. In a few lines: as §1
Assay [3] concerns Klebsiella pneumoniae. Briefly: Antimicrobial activity against Klebsiella pneumoniae at 100 ug/disc after 24 hrs by disc diffusion method. The format is functional. The settings on record: read-out: DIZ.
For assay [4], the system named is Salmonella typhimurium. Kind of assay: Antimicrobial activity against Salmonella Typhimurium after 24 hrs by microdilution method. Format: functional, Salmonella enterica subsp. enterica serovar Typhimurium. To be noted: Salmonella enterica. In a few lines:
as §1

The subject of assay [5] is Staphylococcus aureus. Briefly: Antimicrobial activity against methicillin-resistant Staphylococcus aureus strain 2 TB4G at 100 ug/disc after 24 hrs by disc diffusion method. The format is functional. The settings on record: read-out: DIZ.
The test system of assay [6] is Bacillus subtilis. Briefly: Antimicrobial activity against Bacillus subtilis at 100 ug/disc after 24 hrs by disc diffusion method. Format: functional. The settings on record: read-out: DIZ.
In assay [7] the test system is Listeria monocytogenes. Briefly: Antimicrobial activity against Listeria monocytogenes at 100 ug/disc after 24 hrs by disc diffusion method. The format is functional. To be noted: read-out: DIZ.
The test system of assay [8] is Salmonella typhimurium. Kind of assay: Antimicrobial activity against Salmonella Typhimurium at 100 ug/disc after 24 hrs by disc diffusion method. The settings on record: Salmonella enterica, read-out: DIZ. Format: functional, Salmonella enterica subsp. enterica serovar Typhimurium. For orientation: Agar diffusion results depend on both activity and mobility in agar.

The subject of assay [9] is Staphylococcus aureus. Briefly: Antimicrobial activity against Staphylococcus aureus after 24 hrs by microdilution method. The format is functional. The gist of the method:
as §1

Assay [10] concerns Staphylococcus aureus. Kind of assay: Antimicrobial activity against methicillin-resistant Staphylococcus aureus strain 4 TB5G at 100 ug/disc after 24 hrs by disc diffusion method. Format: functional, organism-based.
Assay [11] relates to Staphylococcus aureus. Briefly: Antimicrobial activity against methicillin-resistant Staphylococcus aureus strain 1 TB3G at 100 ug/disc after 24 hrs by disc diffusion method. Format: functional. To be noted: read-out: DIZ.
For assay [12], the system named is Staphylococcus epidermidis. Kind of assay: Antimicrobial activity against Staphylococcus epidermidis after 24 hrs by microdilution method. The format is functional. The gist of the method:
as §1

For assay [13], the system named is Staphylococcus aureus. Kind of assay: Antimicrobial activity against Staphylococcus aureus at 100 ug/disc after 24 hrs by disc diffusion method. The format is functional. The settings on record: read-out: DIZ.
In assay [14] the test system is Staphylococcus aureus. Kind of assay: Antimicrobial activity against methicillin-resistant Staphylococcus aureus strain 4 TB5G after 24 hrs by microdilution method. Format: functional. In a few lines:
(§2)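 Growth was judged by turbidity. The MIC was taken as the lowest concentration giving the lowest growth.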

Assay [15] deals with Escherichia coli. Briefly: Antimicrobial activity against Escherichia coli at 100 ug/disc after 24 hrs by disc diffusion method. Format: functional. To be noted: read-out: DIZ.
Assay [16] has as its system Listeria monocytogenes. Briefly: Antimicrobial activity against Listeria monocytogenes after 24 hrs by microdilution method. Format: functional. The gist of the method: as §1
The subject of assay [17] is Klebsiella pneumoniae. Kind of assay: Antimicrobial activity against Klebsiella pneumoniae after 24 hrs by microdilution method. Format: functional. The gist of the method:
as §1

The subject of assay [18] is Staphylococcus epidermidis. Kind of assay: Antimicrobial activity against Staphylococcus epidermidis at 100 ug/disc after 24 hrs by disc diffusion method. Format: functional. The settings on record: read-out: DIZ.
Assay [19] concerns Staphylococcus aureus. Kind of assay: Antimicrobial activity against methicillin-resistant Staphylococcus aureus strain 1 TB3G after 24 hrs by microdilution method. The format is functional. In a few lines: as §2
Assay [20] relates to Staphylococcus aureus. Briefly: Antimicrobial activity against methicillin-resistant Staphylococcus aureus strain 2 TB4G after 24 hrs by microdilution method. The format is functional. The gist of the method: as §2

One may read the MIC as the least concentration at which growth counts as inhibited.

≈ marks a conversion by molar mass, not a printed value. Calls of active or inactive are those of the source. The calls are words filed in the database; no cut-off is given here.

Consider `NCC[C@H](O)C(=O)N[C@@H]1C[C@H](N)[C@@H](O[C@H]2O[C@H](CN)[C@@H](O)[C@H](O)[C@H]2O)[C@H](O)[C@H]1O[C@H]1O[C@H](CO)[C@@H](O)[C@H](N)[C@H]1O` [AMIKACIN], for which the MIC with Bacillus subtilis [1] was 6 µg/mL (≈ 10.2 µM); in the assay on Escherichia coli [2], 6 µg/mL (≈ 10.2 µM); against Salmonella typhimurium [4], 12 µg/mL (≈ 20.5 µM); in the assay with Staphylococcus aureus [9] it was 50 µg/mL (≈ 85.4 µM); in assay [12], 12 µg/mL (≈ 20.5 µM); against Staphylococcus aureus [14] it was above 100 µg/mL. Also, the MIC against Listeria monocytogenes [16] is 6 µg/mL (≈ 10.2 µM); in the assay with Klebsiella pneumoniae [17] it was 6 µg/mL (≈ 10.2 µM); with Staphylococcus aureus [19] it was above 100 µg/mL; against Staphylococcus aureus [20] it was above 100 µg/mL. Moreover, the zone of inhibition at 100 µg/disc in the assay on Klebsiella pneumoniae [3] is 21 mm; in the assay with Staphylococcus aureus [5], 19 mm; with Bacillus subtilis [6], 21 mm; with Listeria monocytogenes [7], 20 mm; in the assay on Salmonella typhimurium [8], 19 mm; in the assay on Staphylococcus aureus [11], 17 mm. Further, the zone of inhibition at 100 µg/disc with Staphylococcus aureus [13] was determined as 20 mm; in the assay on Escherichia coli [15], 22 mm; in assay [18], 22 mm. Besides, the “diameter of the inhibition zone (DIZ)” value in the assay with Staphylococcus aureus [10] was “inactive”.

(Values after ChEMBL document CHEMBL1770123, “SPF32629A and SPF32629B: enantioselective synthesis, determination of absolute configuration, cytotoxicity and antibacterial evaluation” (Eur J Med Chem, 2011).)
